Laboratory results published in ChEMBL document CHEMBL5058577, “EUbOPEN Chemogenomics Library 2 (Multiplex)” (2022).

Test system: Fibroblast
Assay: Multiplex assay against human fibroblast
Format: toxicity, cell-based
Method in brief: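 At seeding, live cells were stained with Hoechst33342, BioTracker Green Microtubule Cytoskeleton Dye, MitoTracker Red and Annexin V Alexa Fluor 680. After compound addition they were imaged on a CQ1 microscope at 37°C and 5% CO2, and CellPathfinder machine-learning gating sorted them into Hoechst high-intensity objects or normal cells, with normal cells further split into healthy, pyknosed or fragmented nuclei and pyknosed cells into mitotic or apoptotic. Tubulin, mitochondrial-mass and membrane-permeability phenotypes are given as per cents of cells with healthy nuclei.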

[1] = 12 h, 1 µM, compound concentration 1 uM, replicate 1
[2] = 12 h, 1 µM, compound concentration 1 uM, replicate 2
[3] = 12 h, 10 µM, compound concentration 10 uM, replicate 1
[4] = 12 h, 10 µM, compound concentration 10 uM, replicate 2
[5] = 24 h, 1 µM, compound concentration 1 uM, replicate 1
[6] = 24 h, 1 µM, compound concentration 1 uM, replicate 2
[7] = 24 h, 10 µM, compound concentration 10 uM, replicate 1
[8] = 24 h, 10 µM, compound concentration 10 uM, replicate 2
[9] = 48 h, 1 µM, compound concentration 1 uM, replicate 1
[10] = 48 h, 1 µM, compound concentration 1 uM, replicate 2
[11] = 48 h, 10 µM, compound concentration 10 uM, replicate 1
[12] = 48 h, 10 µM, compound concentration 10 uM, replicate 2

In the case of `O=C1[C@H](Cc2ccc(O)cc2)N2C(=O)CCN(C(=O)NCc3ccccc3)[C@H]2CN1Cc1cccc2ccccc12`, the “Population Apoptotic (%)” value [1] is reported as 32%, the “Population Fragmented Nuclei (%)” value [1] is reported as 18% and the “Population Healthy Nuclei (%)” value [1] is reported as 57%. The “Population Hoechst High Intensity Objects (%)” value [1] was 3%, the “Population Membrane Permeable-Phenotype (%)” value [1] was 0% and the “Population Mitochondria Different-Phenotype (%)” value [1] was 11%. For the same molecule, the “Population Mitotic Cells (%)” value [1] was 67%, the “Population Normal (%)” value [1] was 96% and the “Population Pyknosed Nuclei (%)” value [1] was 24%. For the same molecule, the “Population Tubulin-Different-Phenotype (%)” value [1] was 47%, the “Total Cell Count” value [1] was 160 and the “Population Apoptotic (%)” value [2] was 30%. The “Population Fragmented Nuclei (%)” value [2] was 27%, the “Population Healthy Nuclei (%)” value [2] was 45% and the “Population Hoechst High Intensity Objects (%)” value [2] was 2%. For the same molecule, the “Population Membrane Permeable-Phenotype (%)” value [2] was 5%, the “Population Mitochondria Different-Phenotype (%)” value [2] was 13% and the “Population Mitotic Cells (%)” value [2] was 69%. The “Population Normal (%)” value [2] was 97%, the “Population Pyknosed Nuclei (%)” value [2] was 26% and the “Population Tubulin-Different-Phenotype (%)” value [2] was 58%. The “Total Cell Count” value [2] was 152, the “Population Apoptotic (%)” value [3] was 35% and the “Population Fragmented Nuclei (%)” value [3] was 18%. The “Population Healthy Nuclei (%)” value [3] was 58%, the “Population Hoechst High Intensity Objects (%)” value [3] was 8% and the “Population Membrane Permeable-Phenotype (%)” value [3] was 0%. For the same molecule, the “Population Mitochondria Different-Phenotype (%)” value [3] was 24%, the “Population Mitotic Cells (%)” value [3] was 64% and the “Population Normal (%)” value [3] was 91%. For the same molecule, the “Population Pyknosed Nuclei (%)” value [3] was 23%, the “Population Tubulin-Different-Phenotype (%)” value [3] was 84% and the “Total Cell Count” value [3] was 146. The “Population Apoptotic (%)” value [4] was 45%, the “Population Fragmented Nuclei (%)” value [4] was 23% and the “Population Healthy Nuclei (%)” value [4] was 45%. The “Population Hoechst High Intensity Objects (%)” value [4] was 9%, the “Population Membrane Permeable-Phenotype (%)” value [4] was 8% and the “Population Mitochondria Different-Phenotype (%)” value [4] was 15%. The “Population Mitotic Cells (%)” value [4] was 55%, the “Population Normal (%)” value [4] was 90% and the “Population Pyknosed Nuclei (%)” value [4] was 30%. For the same molecule, the “Population Tubulin-Different-Phenotype (%)” value [4] was 83%, the “Total Cell Count” value [4] was 144 and the “Population Apoptotic (%)” value [5] was 42%. For the same molecule, the “Population Fragmented Nuclei (%)” value [5] was 16%, the “Population Healthy Nuclei (%)” value [5] was 62% and the “Population Hoechst High Intensity Objects (%)” value [5] was 3%. For the same molecule, the “Population Membrane Permeable-Phenotype (%)” value [5] was 3%, the “Population Mitochondria Different-Phenotype (%)” value [5] was 7% and the “Population Mitotic Cells (%)” value [5] was 57%. For the same molecule, the “Population Normal (%)” value [5] was 96%, the “Population Pyknosed Nuclei (%)” value [5] was 21% and the “Population Tubulin-Different-Phenotype (%)” value [5] was 49%. For the same molecule, the “Total Cell Count” value [5] was 158, the “Population Apoptotic (%)” value [6] was 28% and the “Population Fragmented Nuclei (%)” value [6] was 30%. The “Population Healthy Nuclei (%)” value [6] was 47%, the “Population Hoechst High Intensity Objects (%)” value [6] was 2% and the “Population Membrane Permeable-Phenotype (%)” value [6] was 7%. For the same molecule, the “Population Mitochondria Different-Phenotype (%)” value [6] was 8%, the “Population Mitotic Cells (%)” value [6] was 71% and the “Population Normal (%)” value [6] was 97%. The “Population Pyknosed Nuclei (%)” value [6] was 22%, the “Population Tubulin-Different-Phenotype (%)” value [6] was 58% and the “Total Cell Count” value [6] was 147. For the same molecule, the “Population Apoptotic (%)” value [7] was 44%, the “Population Fragmented Nuclei (%)” value [7] was 15% and the “Population Healthy Nuclei (%)” value [7] was 62%. For the same molecule, the “Population Hoechst High Intensity Objects (%)” value [7] was 10%, the “Population Membrane Permeable-Phenotype (%)” value [7] was 1% and the “Population Mitochondria Different-Phenotype (%)” value [7] was 44%. For the same molecule, the “Population Mitotic Cells (%)” value [7] was 55%, the “Population Normal (%)” value [7] was 89% and the “Population Pyknosed Nuclei (%)” value [7] was 21%. The “Population Tubulin-Different-Phenotype (%)” value [7] was 83%, the “Total Cell Count” value [7] was 141 and the “Population Apoptotic (%)” value [8] was 64%. The “Population Fragmented Nuclei (%)” value [8] was 25%, the “Population Healthy Nuclei (%)” value [8] was 47% and the “Population Hoechst High Intensity Objects (%)” value [8] was 7%. The “Population Membrane Permeable-Phenotype (%)” value [8] was 13%, the “Population Mitochondria Different-Phenotype (%)” value [8] was 21% and the “Population Mitotic Cells (%)” value [8] was 35%. The “Population Normal (%)” value [8] was 92%, the “Population Pyknosed Nuclei (%)” value [8] was 26% and the “Total Cell Count” value [8] was 137. The “Population Apoptotic (%)” value [9] was 62%, the “Population Fragmented Nuclei (%)” value [9] was 22% and the “Population Healthy Nuclei (%)” value [9] was 59%. For the same molecule, the “Population Hoechst High Intensity Objects (%)” value [9] was 7%, the “Population Membrane Permeable-Phenotype (%)” value [9] was 2% and the “Population Mitochondria Different-Phenotype (%)” value [9] was 7%. For the same molecule, the “Population Mitotic Cells (%)” value [9] was 37%, the “Population Normal (%)” value [9] was 92% and the “Population Pyknosed Nuclei (%)” value [9] was 17%. The “Population Tubulin-Different-Phenotype (%)” value [9] was 54%, the “Total Cell Count” value [9] was 164 and the “Population Apoptotic (%)” value [10] was 54%. The “Population Fragmented Nuclei (%)” value [10] was 37%, the “Population Healthy Nuclei (%)” value [10] was 45% and the “Population Hoechst High Intensity Objects (%)” value [10] was 5%. The “Population Membrane Permeable-Phenotype (%)” value [10] was 5%, the “Population Mitochondria Different-Phenotype (%)” value [10] was 6% and the “Population Mitotic Cells (%)” value [10] was 45%. For the same molecule, the “Population Normal (%)” value [10] was 94%, the “Population Tubulin-Different-Phenotype (%)” value [10] was 48% and the “Total Cell Count” value [10] was 135. The “Population Apoptotic (%)” value [11] was 85%, the “Population Fragmented Nuclei (%)” value [11] was 21% and the “Population Healthy Nuclei (%)” value [11] was 58%. For the same molecule, the “Population Hoechst High Intensity Objects (%)” value [11] was 15%, the “Population Membrane Permeable-Phenotype (%)” value [11] was 0% and the “Population Mitochondria Different-Phenotype (%)” value [11] was 50%. For the same molecule, the “Population Mitotic Cells (%)” value [11] was 14%, the “Population Normal (%)” value [11] was 84% and the “Population Pyknosed Nuclei (%)” value [11] was 20%. The “Population Tubulin-Different-Phenotype (%)” value [11] was 85%, the “Total Cell Count” value [11] was 124 and the “Population Apoptotic (%)” value [12] was 66%. For the same molecule, the “Population Fragmented Nuclei (%)” value [12] was 32%, the “Population Healthy Nuclei (%)” value [12] was 53% and the “Population Hoechst High Intensity Objects (%)” value [12] was 10%. For the same molecule, the “Population Membrane Permeable-Phenotype (%)” value [12] was 5%, the “Population Mitochondria Different-Phenotype (%)” value [12] was 38% and the “Population Mitotic Cells (%)” value [12] was 33%. The “Population Normal (%)” value [12] was 89%, the “Population Pyknosed Nuclei (%)” value [12] was 14% and the “Population Tubulin-Different-Phenotype (%)” value [12] was 94%. For the same molecule, the “Total Cell Count” value [12] was 119.
